Results on 1 compound are retold here after ChEMBL document CHEMBL4376814, “Novel cyclin-dependent kinase 9 (CDK9) inhibitor with suppression of cancer stemness activity against non-small-cell lung cancer” (Eur J Med Chem, 2019).

Activity calls are given as the source filed them. The calls are words filed in the database; no cut-off is given here.

Experiment [1] concerns the target Cyclin-dependent kinase-like 3 (Homo sapiens) (UniProt Q8IVW4). In words: Inhibition of human full length recombinant human CDKL3 at 1 uM using RRRFRPASPLRGP as substrate measured after 120 mins in presence of [gamma33P]ATP by scintillation counting method relative to control.
The test system of experiment [2] is A549. Nature of the experiment: Downregulation of OCT4 in human A549 cells at 0.25 to 1 uM by Western blot analysis. In kind it is functional, cell-based.
For experiment [3], the target named is Serine/threonine-protein kinase pim-1 (Homo sapiens) (UniProt P11309). Nature of the experiment: Inhibition of recombinant full-length human Pim-1 at 1 uM using KKRNRTLTV as substrate measured after 40 mins in presence of [gamma33P]ATP by scintillation counting method relative to control.
Sequence of Serine/threonine-protein kinase pim-1 (Homo sapiens) (P11309 whole entry, looked up): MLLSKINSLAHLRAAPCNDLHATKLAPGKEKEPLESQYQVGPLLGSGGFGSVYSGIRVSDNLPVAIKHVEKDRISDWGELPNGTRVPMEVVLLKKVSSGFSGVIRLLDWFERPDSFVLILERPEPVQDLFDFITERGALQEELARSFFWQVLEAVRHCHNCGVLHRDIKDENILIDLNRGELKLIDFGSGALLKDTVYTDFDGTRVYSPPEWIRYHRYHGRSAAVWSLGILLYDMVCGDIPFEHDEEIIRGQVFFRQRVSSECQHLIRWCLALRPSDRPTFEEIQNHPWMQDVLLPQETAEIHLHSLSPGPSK
Experiment [4] has as its target Ephrin type-B receptor 4 (Homo sapiens) (UniProt P54760). In words: Inhibition of recombinant human EphB4 (561 to end residues) at 1 uM using poly(Glu, Tyr) 4:1 as substrate measured after 40 mins in presence of [gamma33P]ATP by scintillation counting method relative to control.
Experiment [5] concerns the target Serine/threonine-protein kinase DCLK3 (Homo sapiens) (UniProt Q9C098). Nature of the experiment: Inhibition of recombinant human DCAMKL3 (345 to end residues) at 1 uM using KKLNRTLSFAEPG as substrate measured after 40 mins in presence of [gamma33P]ATP by scintillation counting method relative to control.
The target of experiment [6] is Protein kinase C theta type (Homo sapiens) (UniProt Q04759). Nature of the experiment: Inhibition of recombinant full-length human PKCtheta at 1 uM using histone H1as substrate measured after 40 mins in presence of [gamma33P]ATP by scintillation counting method relative to control.
The target of experiment [7] is Mast/stem cell growth factor receptor Kit (Homo sapiens) (UniProt P10721). Nature of the experiment: Inhibition of recombinant human cKit (544 to end residues) at 1 uM using Poly(Glu,Tyr) 4:1 as substrate measured after 40 mins in presence of [gamma33P]ATP by scintillation counting method relative to control. The essentials: (§1)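 Single-point inhibition at 1 µM was measured in the Eurofins KinaseProfiler panel. Values are the mean of two independent experiments.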

A further experiment concerns Hep 3B2. In words: Antiproliferative activity against human Hep3B cells assessed as inhibition of cell viability after 72 hrs by CCK-8 assay. The class given is functional, cell-based. The essentials:
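Cells kept at 37 °C, 5% CO2 in DMEM or RPMI-1640 with 10% FBS and 1% penicillin/streptomycin, then seeded at 3000 cells/well (adherent) or 10,000 cells/well (suspension). Exposed to a range of concentrations for 72 h. CCK-8 added for 1-4 h before reading A450. […] Three independent experiments.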
For orientation: Tetrazolium assays rely on reduction of a dye to a coloured formazan, in cell work by metabolically active cells.

For experiment [8], the system named is Serine/threonine-protein kinase Nek4 (Homo sapiens), P51957 [P225A]. Nature of the experiment: Inhibition of recombinant full-length human NEK4 P225A mutant at 1 uM using myelin basic protein as substrate measured after 40 mins in presence of [gamma33P]ATP by scintillation counting method relative to control.
For experiment [9], the target named is Phosphatidylinositol 4-phosphate 5-kinase type-1 gamma (Homo sapiens) (UniProt O60331). In words: Inhibition of recombinant full-length human PIP5K1gamma at 1 uM using phosphatidylinositol 4-phosphate as substrate measured after 40 mins by HTRF assay relative to control. In general terms: Time-resolved FRET reads energy transfer from a long-lived donor to a nearby acceptor.
Sequence of Phosphatidylinositol 4-phosphate 5-kinase type-1 gamma (Homo sapiens) (O60331 whole entry): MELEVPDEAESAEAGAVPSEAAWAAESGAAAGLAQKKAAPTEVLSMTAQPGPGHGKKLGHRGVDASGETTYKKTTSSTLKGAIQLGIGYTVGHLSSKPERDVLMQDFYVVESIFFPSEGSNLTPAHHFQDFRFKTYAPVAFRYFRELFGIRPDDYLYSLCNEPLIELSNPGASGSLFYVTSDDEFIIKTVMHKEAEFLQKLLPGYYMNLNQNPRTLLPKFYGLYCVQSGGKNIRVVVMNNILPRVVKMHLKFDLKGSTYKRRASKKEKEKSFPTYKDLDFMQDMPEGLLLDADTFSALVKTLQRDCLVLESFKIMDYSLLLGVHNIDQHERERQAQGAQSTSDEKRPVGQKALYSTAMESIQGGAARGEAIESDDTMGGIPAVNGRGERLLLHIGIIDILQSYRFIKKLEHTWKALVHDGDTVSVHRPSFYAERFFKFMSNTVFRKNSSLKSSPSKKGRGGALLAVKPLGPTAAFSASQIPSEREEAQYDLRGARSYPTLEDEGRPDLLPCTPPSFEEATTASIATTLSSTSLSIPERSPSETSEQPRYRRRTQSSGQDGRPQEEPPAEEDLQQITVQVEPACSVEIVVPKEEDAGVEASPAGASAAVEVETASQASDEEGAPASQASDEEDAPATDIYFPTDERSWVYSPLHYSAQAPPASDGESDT

In experiment [10] the target is Mitogen-activated protein kinase kinase kinase kinase 5 (Homo sapiens) (UniProt Q9Y4K4). Nature of the experiment: Inhibition of recombinant full-length human MAP4K5 at 1 uM using MBP as substrate measured after 40 mins in presence of [gamma33P]ATP by scintillation counting method relative to control.
Experiment [11] has as its target Eukaryotic translation initiation factor 2-alpha kinase 1 (Homo sapiens) (UniProt Q9BQI3). Nature of the experiment: Inhibition of recombinant human HRI (140 to end residues) at 1 uM using RSRSRSRSRSRSRSR as substrate measured after 120 mins in presence of [gamma33P]ATP by scintillation counting method relative to control.
In experiment [12] the target is Tyrosine-protein kinase BTK (Homo sapiens) (UniProt Q06187). In words: Inhibition of full-length recombinant human BTK at 1 uM using KVEKIGEGTYGVVYK as substrate measured after 40 mins in presence of [gamma33P]ATP by scintillation counting method relative to control. The essentials:
as §1

Experiment [13] has as its system Tyrosine-protein kinase ABL1 (Homo sapiens), P00519 [Q252H]. Nature of the experiment: Inhibition of recombinant human ABL Q252H mutant (27 to end residues) at 1 uM using EAIYAAPFAKKK as substrate measured after 40 mins in presence of [gamma33P]ATP by scintillation counting method relative to control.
Experiment [14] concerns the target Calcium/calmodulin-dependent protein kinase type 1D (Homo sapiens) (UniProt Q8IU85). Nature of the experiment: Inhibition of recombinant full-length human CaMK1delta at 1 uM using calmodulin as substrate measured after 40 mins in presence of [gamma33P]ATP by scintillation counting method relative to control.
Experiment [15] relates to A549. In words: Induction of apoptosis in human A549 cells assessed as viable cells at 0.5 uM after 48 hrs by AnnexinV-FITC/PI staining-based flow cytometric analysis (reference value: 88.8%). The class given is functional. The settings on record: A549, 48 h, read-out: Activity. On the technique in general: In flow cytometry, cells or beads pass a laser one at a time.

For experiment [16], the target named is Ribosomal protein S6 kinase alpha-6 (Homo sapiens) (UniProt Q9UK32). Nature of the experiment: Inhibition of recombinant full-length human Rsk4 at 1 uM using LRRASLG as substrate measured after 40 mins in presence of [gamma33P]ATP by scintillation counting method relative to control.
In experiment [17] the test system is Mitogen-activated protein kinase 14 (Homo sapiens), Q16539 [T106M]. Nature of the experiment: Inhibition of recombinant full-length human SAPK2a T106M mutant at 1 uM using myelin basic protein as substrate measured after 40 mins in presence of [gamma33P]ATP by scintillation counting method relative to control.
Sequence of Mitogen-activated protein kinase 14 (Homo sapiens), Q16539 [T106M] (Q16539 whole entry T106M): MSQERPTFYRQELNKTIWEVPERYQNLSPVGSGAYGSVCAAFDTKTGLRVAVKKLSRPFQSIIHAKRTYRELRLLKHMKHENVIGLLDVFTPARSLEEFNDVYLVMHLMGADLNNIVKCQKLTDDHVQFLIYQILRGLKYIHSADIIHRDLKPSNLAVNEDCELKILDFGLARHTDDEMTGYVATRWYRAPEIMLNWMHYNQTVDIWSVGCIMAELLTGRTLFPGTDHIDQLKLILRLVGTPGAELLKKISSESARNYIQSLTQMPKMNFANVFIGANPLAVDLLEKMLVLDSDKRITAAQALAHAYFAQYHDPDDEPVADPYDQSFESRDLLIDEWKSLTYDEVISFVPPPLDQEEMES
The test system of another experiment is NCI-H1299. In words: Antitumour activity against human H1299 cells xenografted in po dosed Balb/c mouse assessed as inhibition of tumour growth after 21 days by digital caliper method. The class given is functional, organism-based. The essentials:
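Female nude mice, 6-8 weeks old, injected subcutaneously with 1×10^6 H1299 cells (100 µL of a 1×10^7/mL suspension in serum-free medium). At 100-120 mm3, randomized into groups of 5. Dosed orally each day for 21 days with drug dissolved in DMSO, or with vehicle. Caliper measurements and body weight taken every other day. Volume = short²×long×0.5. Growth inhibition based on change in volume relative to vehicle. Tumours weighed at the end.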

Experiment [18] has as its target Serine/threonine-protein kinase WNK1 (Homo sapiens) (UniProt Q9H4A3). Nature of the experiment: Inhibition of recombinant human WNK1 (1 to 491 residues) at 1 uM using MBP as substrate measured after 120 mins in presence of [gamma33P]ATP by scintillation counting method relative to control.
The target of experiment [19] is Dual specificity protein kinase CLK4 (Homo sapiens) (UniProt Q9HAZ1). In words: Inhibition of recombinant human CLK4 (128 to end residues) at 1 uM using YRRAAVPPSPSLSRHSSPHQS(p) EDEEE as substrate measured after 40 mins in presence of [gamma33P]ATP by scintillation counting method relative to control. The essentials: as §1
Sequence of Dual specificity protein kinase CLK4 (Homo sapiens) (Q9HAZ1 whole entry, looked up): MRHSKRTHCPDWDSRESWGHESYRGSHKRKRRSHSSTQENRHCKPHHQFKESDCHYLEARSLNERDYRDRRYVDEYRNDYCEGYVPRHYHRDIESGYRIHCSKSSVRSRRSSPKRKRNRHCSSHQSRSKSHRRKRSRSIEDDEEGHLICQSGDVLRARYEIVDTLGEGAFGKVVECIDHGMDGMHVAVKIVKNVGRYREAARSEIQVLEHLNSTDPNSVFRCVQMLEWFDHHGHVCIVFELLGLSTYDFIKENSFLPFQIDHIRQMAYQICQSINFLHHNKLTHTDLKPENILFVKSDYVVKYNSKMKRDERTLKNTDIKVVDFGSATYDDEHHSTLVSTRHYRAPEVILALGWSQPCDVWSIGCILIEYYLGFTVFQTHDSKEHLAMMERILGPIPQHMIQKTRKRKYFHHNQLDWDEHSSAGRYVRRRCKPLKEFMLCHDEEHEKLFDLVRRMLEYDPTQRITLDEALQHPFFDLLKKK

Sequence of Serine/threonine-protein kinase WNK1 (Homo sapiens) (Q9H4A3 whole entry, looked up, the tested form may be a part): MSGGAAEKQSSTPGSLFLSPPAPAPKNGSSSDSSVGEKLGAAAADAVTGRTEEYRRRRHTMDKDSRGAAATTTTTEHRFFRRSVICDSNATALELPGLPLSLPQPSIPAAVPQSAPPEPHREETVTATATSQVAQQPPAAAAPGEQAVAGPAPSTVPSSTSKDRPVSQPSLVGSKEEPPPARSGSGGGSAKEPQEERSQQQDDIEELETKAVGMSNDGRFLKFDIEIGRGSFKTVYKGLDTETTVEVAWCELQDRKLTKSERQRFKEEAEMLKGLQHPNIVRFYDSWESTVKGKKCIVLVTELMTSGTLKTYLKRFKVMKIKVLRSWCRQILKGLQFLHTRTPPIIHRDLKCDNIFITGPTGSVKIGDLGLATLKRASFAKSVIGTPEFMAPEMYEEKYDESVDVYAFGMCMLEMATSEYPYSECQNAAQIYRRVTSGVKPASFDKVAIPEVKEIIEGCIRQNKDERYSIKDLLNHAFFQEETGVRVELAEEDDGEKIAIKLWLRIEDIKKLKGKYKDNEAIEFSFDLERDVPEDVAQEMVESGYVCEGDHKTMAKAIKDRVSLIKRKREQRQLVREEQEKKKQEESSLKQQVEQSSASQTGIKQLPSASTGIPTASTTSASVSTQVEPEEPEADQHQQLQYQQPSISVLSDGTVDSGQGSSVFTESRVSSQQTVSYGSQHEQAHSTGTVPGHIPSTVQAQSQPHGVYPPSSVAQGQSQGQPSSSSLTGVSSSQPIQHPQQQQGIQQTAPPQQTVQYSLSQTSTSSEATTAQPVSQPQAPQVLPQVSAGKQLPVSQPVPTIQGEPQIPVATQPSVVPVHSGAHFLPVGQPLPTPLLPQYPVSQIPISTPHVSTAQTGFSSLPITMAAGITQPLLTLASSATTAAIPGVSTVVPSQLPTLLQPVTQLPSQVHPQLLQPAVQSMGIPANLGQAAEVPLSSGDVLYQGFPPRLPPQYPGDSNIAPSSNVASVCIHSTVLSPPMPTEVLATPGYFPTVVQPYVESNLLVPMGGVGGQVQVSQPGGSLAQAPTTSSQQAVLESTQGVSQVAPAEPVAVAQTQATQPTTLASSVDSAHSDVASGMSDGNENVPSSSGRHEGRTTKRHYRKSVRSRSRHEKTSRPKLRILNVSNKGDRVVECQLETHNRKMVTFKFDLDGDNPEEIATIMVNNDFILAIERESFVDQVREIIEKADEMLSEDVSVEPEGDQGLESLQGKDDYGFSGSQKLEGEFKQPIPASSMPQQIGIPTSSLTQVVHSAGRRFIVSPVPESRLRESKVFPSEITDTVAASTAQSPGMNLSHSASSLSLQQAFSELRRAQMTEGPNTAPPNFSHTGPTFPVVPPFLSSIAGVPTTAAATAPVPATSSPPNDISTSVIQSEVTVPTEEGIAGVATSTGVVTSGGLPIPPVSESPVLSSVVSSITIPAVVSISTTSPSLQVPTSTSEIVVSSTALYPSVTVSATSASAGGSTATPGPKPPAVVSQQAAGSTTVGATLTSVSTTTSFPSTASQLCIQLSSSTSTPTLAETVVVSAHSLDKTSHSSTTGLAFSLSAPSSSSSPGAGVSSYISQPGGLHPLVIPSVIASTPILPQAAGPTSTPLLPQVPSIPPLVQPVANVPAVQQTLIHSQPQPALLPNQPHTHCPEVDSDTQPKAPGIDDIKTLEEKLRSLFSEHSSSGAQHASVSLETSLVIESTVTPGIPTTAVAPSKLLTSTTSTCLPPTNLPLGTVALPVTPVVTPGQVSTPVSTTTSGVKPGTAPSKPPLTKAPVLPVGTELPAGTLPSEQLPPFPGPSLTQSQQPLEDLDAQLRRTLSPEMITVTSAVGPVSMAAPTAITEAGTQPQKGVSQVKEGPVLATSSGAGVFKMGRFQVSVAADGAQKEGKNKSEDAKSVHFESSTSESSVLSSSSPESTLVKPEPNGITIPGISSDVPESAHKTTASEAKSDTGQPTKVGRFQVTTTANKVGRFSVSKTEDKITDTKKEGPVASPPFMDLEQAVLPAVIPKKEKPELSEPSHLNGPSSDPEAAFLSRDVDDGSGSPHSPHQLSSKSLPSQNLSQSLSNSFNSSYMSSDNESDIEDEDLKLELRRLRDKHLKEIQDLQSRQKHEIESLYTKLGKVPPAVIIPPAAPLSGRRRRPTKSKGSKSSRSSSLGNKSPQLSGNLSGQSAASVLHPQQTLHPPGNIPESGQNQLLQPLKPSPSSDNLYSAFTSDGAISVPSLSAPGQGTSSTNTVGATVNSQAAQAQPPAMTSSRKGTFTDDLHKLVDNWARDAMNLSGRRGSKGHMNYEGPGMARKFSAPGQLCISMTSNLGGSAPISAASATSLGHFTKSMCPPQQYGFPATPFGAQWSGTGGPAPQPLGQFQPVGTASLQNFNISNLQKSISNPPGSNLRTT
Sequence of Tyrosine-protein kinase BTK (Homo sapiens) (Q06187 whole entry): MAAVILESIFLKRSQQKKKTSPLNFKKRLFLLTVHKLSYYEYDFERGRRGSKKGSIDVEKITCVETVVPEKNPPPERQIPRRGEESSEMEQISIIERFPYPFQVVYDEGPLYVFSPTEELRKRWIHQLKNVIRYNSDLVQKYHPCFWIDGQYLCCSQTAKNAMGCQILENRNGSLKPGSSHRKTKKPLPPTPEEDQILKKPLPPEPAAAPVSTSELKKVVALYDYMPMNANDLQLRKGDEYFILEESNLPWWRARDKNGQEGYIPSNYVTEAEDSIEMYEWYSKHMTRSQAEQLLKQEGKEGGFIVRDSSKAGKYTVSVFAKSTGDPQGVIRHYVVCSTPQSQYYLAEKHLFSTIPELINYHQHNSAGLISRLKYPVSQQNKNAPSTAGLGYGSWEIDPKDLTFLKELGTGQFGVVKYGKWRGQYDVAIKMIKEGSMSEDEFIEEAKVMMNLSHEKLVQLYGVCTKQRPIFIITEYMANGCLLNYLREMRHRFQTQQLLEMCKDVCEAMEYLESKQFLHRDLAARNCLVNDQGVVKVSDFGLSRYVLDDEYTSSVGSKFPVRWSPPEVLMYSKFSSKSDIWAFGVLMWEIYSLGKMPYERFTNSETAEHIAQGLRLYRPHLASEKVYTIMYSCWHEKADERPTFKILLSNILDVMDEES

Take `CN(C)C(=O)c1cc2cnc(Nc3ccc(NC(=O)CCCCCCCN=C=S)cc3)nc2n1C1CCCC1`: the inhibition in experiment [1] is 53%; in [3], 8%; in experiment [4], -4%; in [5], 9%; in experiment [6], 47%; in experiment [7], 26%. The inhibition in experiment [8] came to 63%; in experiment [9], 0%; in experiment [10] it was 75%; in [11], 30%; in experiment [12], 96%; in experiment [13] it was 48%. Further, the inhibition turned out to be 3% in experiment [14]; 38% in experiment [16]; 0% in experiment [17]; 6% in experiment [18]; 1% in experiment [19]. The result with A549 [2] was Active. The IC50 in the experiment on Hep 3B2 was found to be 5.61 µM. For the same compound, the viability at 0.5 µM in the experiment on A549 [15] worked out at 78.8%. Besides, in the experiment with NCI-H1299, the TGI entry was “Dose-dependent effect”.

In general, inhibition refers to the relative decrease from the control value, in per cent. One may read the IC50 as the concentration at which inhibition is half-maximal.
